This is a sample that favours compounds with a hit; in the whole collection about 1.9% have one here.
MBD2 inh: inhibitors of MBD2 binding to methylated DNA, primary screen, biochemical, TR-FRET, DNA-binding domain, human; 370,000 compounds, 0.31% hits; Methyl-CpG-binding domain protein 2 (Homo sapiens), Q9UBB5; MBD2 binding to methylated oligonucleotide; AID 686964, 2013; inhibition, % at 4.4 µM; in the data active means inhibition above about 13%
Tn6 DDE FP: inhibitors of Tn6 peptide binding to fibrin DD(E), primary screen, biochemical, fluorescence polarization, human fibrin, Tn6 probe | Fibrinogen beta chain (Homo sapiens), P02675 | Fibrin DD(E) TRITC-Tn6 fluorescence polarization displacement | inhibition, % at 8.3 µM | 370,000 compounds, 0.21% hits | AID 720509, 2013;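 active means inhibition above a per-campaign cutoff: mean of compounds within control limits plus 3 SD, cut at about 15% in these data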
Target sequence (P02675 whole entry, looked up): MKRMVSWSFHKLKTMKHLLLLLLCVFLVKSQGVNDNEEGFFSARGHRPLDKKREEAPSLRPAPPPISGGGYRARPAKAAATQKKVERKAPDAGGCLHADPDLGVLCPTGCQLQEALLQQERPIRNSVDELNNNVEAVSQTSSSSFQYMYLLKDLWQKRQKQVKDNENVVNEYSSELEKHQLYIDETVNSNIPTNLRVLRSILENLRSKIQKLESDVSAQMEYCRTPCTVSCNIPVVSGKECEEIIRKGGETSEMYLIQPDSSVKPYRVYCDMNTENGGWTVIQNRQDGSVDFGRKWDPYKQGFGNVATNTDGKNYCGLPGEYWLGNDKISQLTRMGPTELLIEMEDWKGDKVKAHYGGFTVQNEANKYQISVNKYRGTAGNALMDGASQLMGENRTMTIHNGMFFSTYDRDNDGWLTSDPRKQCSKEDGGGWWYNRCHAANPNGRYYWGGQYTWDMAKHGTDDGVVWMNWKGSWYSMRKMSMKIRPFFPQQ
DDE Tn7 FP inh: inhibitors of Tn7 peptide binding to fibrin DD(E), primary screen, biochemical, fluorescence polarization, human fibrin, Tn7 probe; Fibrinogen beta chain (Homo sapiens), P02675; FP displacement of FITC-Tn7 peptide from fibrin DD(E); 0% = median of compound wells per plate; inhibition, % at 8.3 µM; 370,000 compounds, 0.13% hits; AID 720508, 2013;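 active means inhibition above the mean of compounds falling within the control limits plus 3 SD of them, cut at about 14% in these data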
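assay system = human clot-derived fibrin DD(E) complex | quantity = Fibrin-DD(E) at 2 µM final | timing = 10 min preincubation, 3 h with tracer, room temperature | signal = fluorescence polarization | measure = percent inhibition | benchmarks = high control wells with 10 µM unlabelled Aha-Tn7 peptide (full inhibition) | replicates = singlicate testing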
TDP2 absorb: human TDP2 enzyme inhibitors, primary screen, biochemical, epi absorbance, recombinant enzyme | Tyrosyl-DNA phosphodiesterase 2 (Homo sapiens), O95551 | T5PNP hydrolysis, p-nitrophenol absorbance 415 nm | 370,000 compounds, 0.34% hits | inhibition, % at 12.8 µM;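 active means inhibition above the mean of all tested compounds plus 3 SD, set per campaign, cut at about 25% in these data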
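Test system: human TDP2 enzyme; Input: 120 nM TDP2 per well; Buffer or medium: Mg2+-containing Tris-HCl buffer, pH 7.5; Reagent: 5 mM T5PNP; Dosing: 12.8 µM single point, 1% DMSO; Incubation: reaction 2 h, 37 °C; Detection: p-Nitrophenol epi absorbance; Read-out: % inhibition relative to enzyme-containing and enzyme-free wells; Replicates: single well per compound.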
UHRF1 MBD2 ctr: UHRF1 methylated DNA binding inhibitors, primary screen, counter-screen for MBD2 inhibitor project, biochemical, TR-FRET, human UHRF1, single concentration | 370,000 compounds, 0.75% hits | E3 ubiquitin-protein ligase UHRF1 (Homo sapiens), Q96T88 | inhibition, % at 4.4 µM | UHRF1 binding to methylated oligo | AID 687016, 2013;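 further: UHRF1 SRA domain binding a hemimethylated CpG hairpin DNA probe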
LEDGF integ inh: blockers of LEDGF/p75-dependent integrase strand transfer – biochemical, TR-FRET, high throughput, primary screen. HIV-1 integrase (with human LEDGF/p75). TR-FRET IN-LEDGF/p75 DNA integration, Eu/Cy5. 370,000 compounds, 0.64% hits. inhibition, % at 3.7 µM;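 active means inhibition above the screen-wide mean plus 3 SD, cut at about 13% in these data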;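 further: signal is the Cy5 over europium emission ratio at 671 and 618 nm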
UHRF1 ctr MBD2: UHRF1 methylated DNA binding inhibitors, counter-screen for MBD2 inhibitor project, biochemical, TR-FRET, human UHRF1; shares compounds with MBD2 inh; 1,000 compounds, 25% hits; UHRF1 binding to methylated oligonucleotide; inhibition, % at 4.4 µM;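 further: UHRF1 SRA domain binding a labeled hemimethylated CpG hairpin DNA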
MBD2 confirm: inhibitors of MBD2 binding to methylated DNA, confirmation, biochemical, TR-FRET, DNA-binding domain, human; shares compounds with MBD2 inh; TR-FRET MBD2-DBD binding to methylated oligonucleotide; inhibition, % at 4.4 µM; 1,000 compounds, 26% hits; AID 720531, 2013; in the data active means inhibition above about 14%
Hits are given with their value; n = inactive. Unless noted, no stated cut-off is given here; in the data, active means inhibition above about 21%; inactive means the rest.

SMILES	MBD2 inh	Tn6 DDE FP	DDE Tn7 FP inh	TDP2 absorb	UHRF1 MBD2 ctr	LEDGF integ inh	others
O=C(C[N+]12CCC(CC1)C(CO)C2)c1ccc([N+](=O)[O-])cc1 (stereo not drawn)	n	n	n	n	29	n
C[C@]12CCC3C(CC[C@H]4C[C@H](O)CC[C@]34C)C1CCC2=O (stereo partly drawn)	n	n	n	n	n	n
O=C1NC(=O)N(Cc2ccco2)C(=O)/C1=C/c1cccn1CCOc1ccccc1Cl	n	n	n	n	50	57
C[C@]12CC[C@@H](O)C[C@@H]1CC[C@@H]1[C@@H]2CC[C@]2(C)C(=O)CC[C@@H]12	n	n	16	n	n	n
COc1ccc(CN2C(=O)NC(=O)/C(=C/c3cc(OC)c(OC)c(OC)c3)C2=O)cc1	n	n	n	n	n	n
CN1C(=O)N(C)C(=O)C2(Sc3ccccc3C2=O)C1=O	n	n	n	27	n	29
CC1=CP(=O)(Oc2ccc([N+](=O)[O-])cc2)CC1 (stereo not drawn)	n	n	n	n	n	n
O=C1c2ccccc2-c2cc3ccccc3cc21	n	n	n	n	n	n
C#C[C@]1(O)CCC2C3CCC4=C/C(=N/OCC(=O)NC(C)C(=O)NC(CCSC)C(=O)O)CC[C@]4(C)C3CC[C@@]21C (stereo partly drawn)	44	n	n	n	n	n	UHRF1 ctr MBD2=n;MBD2 confirm=n
COc1ccc(OC(=O)N(C)C[C@@H]2OCc3ccccc3-c3c(n(C)c4ccccc34)C(=O)N([C@H](C)CO)C[C@@H]2C)cc1	n	n	n	n	n	n
Clc1ccccc1CNCCc1c[nH]c2ccccc12	n	n	n	n	n	n
CC[C@@H]1C[C@H]2CC[C@H](O2)[C@H](C)C(=O)O[C@@H](C)C[C@@H]2CC[C@@H](O2)[C@@H](C)C(=O)O[C@H](C)C[C@H]2CC[C@H](O2)[C@H](C)C(=O)O[C@@H](C)C[C@@H]2CC[C@@H](O2)[C@@H](C)C(=O)O1	n	n	n	n	n	n
Cc1ccccc1-c1ccc2c(c1)C1c3c(-c4ccccc4)nnn3-c3ccccc3C(=O)N1CC2 (stereo not drawn)	n	n	n	n	n	n
C=CCN1C(=O)NC(=O)/C(=C/c2cccn2C)C1=O	n	n	n	n	n	n
Clc1cccc(N2Cc3cc(-c4ccccc4)ccc3-n3nncc3C2)c1	n	n	n	n	n	67
Cc1ccc(OP2(=O)Nc3cc(C)c(C)cc3S2)cc1 (stereo not drawn)	n	n	n	n	n	n
COc1ccc(-c2nc3ccc(Br)cn3c2CC(=O)N2CCCC2)cc1OC	n	n	n	n	23	n
COC(=O)C1C(c2ccc(I)cc2)CC2CCC1N2C (stereo not drawn)	n	n	n	n	n	n
C[C@]12CC[C@@H](O)CC1=CC(=O)C1C2CC[C@]2(C)C(=O)[C@H](O)CC12 (stereo partly drawn)	n	n	n	n	n	n
Cc1ccc(OP(=O)(NCc2ccccc2)Oc2ccc(C)cc2)cc1	n	n	n	n	23	n
COc1cccc(-n2c(O)c(C=Nc3c(C)n(C)n(-c4ccccc4)c3=O)c(=O)[nH]c2=O)c1	n	n	n	n	n	n
CN1C(=O)NC(=O)/C(=C/c2ccc([N+](=O)[O-])o2)C1=O	n	n	n	n	65	37
COc1ccc(-n2c(O)c(C=Nc3c(C)n(C)n(-c4ccccc4)c3=O)c(=O)[nH]c2=O)cc1	n	17	n	n	n	n
Cc1cc2c(C(C)C)c(O)c(O)c(C=O)c2c(O)c1-c1c(C)cc2c(C(C)C)c(O)c(O)c(C=O)c2c1O	n	n	n	n	n	66
COc1ccc(CCn2c(O)c(/C=N/N3CCOCC3)c(=O)[nH]c2=O)cc1OC	n	n	n	n	42	n
SMILES	MBD2 inh	Tn6 DDE FP	DDE Tn7 FP inh	TDP2 absorb	UHRF1 MBD2 ctr	LEDGF integ inh	others
CCCCSP1(=S)NCCCO1 (stereo not drawn)	38	n	n	n	n	n	UHRF1 ctr MBD2=n;MBD2 confirm=n
COc1ccc2c(c1OC)C(=O)OC2C1c2cc3c(cc2CCN1C)OCO3 (stereo not drawn)	n	n	n	n	n	n
O=C1C=C(N2CC2)c2ccccc2C1=O	n	n	n	52	n	39
COc1ccc(CCn2c(O)c(C=NCCN3CCCCC3)c(=O)[nH]c2=O)cc1OC	n	n	n	n	n	n
C[C@H](NC(=O)OCc1ccccc1)[P+](=O)O	14	n	n	n	n	n	UHRF1 ctr MBD2=n;MBD2 confirm=n
COc1ccc(CN2C(=O)NC(=O)/C(=C/c3ccoc3)C2=O)cc1	n	n	n	n	21	n
O=C1NC(=O)N(c2ccccc2)C(=O)/C1=C\c1ccc([N+](=O)[O-])s1	n	n	n	n	n	n
Cc1cc(N(CCCl)CCCl)ccc1C=Cc1ccncn1	n	n	n	n	n	n
Cc1cccc(N2C(=O)/C(=C/c3ccc(N4CCN(C)CC4)o3)C(=O)NC2=S)c1C	n	n	n	n	n	14
COC1=CC23CCCN2CCc2cc4c(cc2C3C1O)OCO4 (stereo not drawn)	n	n	n	n	43	n
COC(=O)C1=C(C(=O)OC)C2OC1c1cc3ccccc3cc12	n	n	n	n	n	n
CCN(CC)C(=O)c1ccc2c(c1)C1C=CCC1C(C(=O)O)N2 (stereo not drawn)	n	n	n	n	n	39
O=C(CCc1ccccc1)N1Cc2cc(N3CCCCC3)ccc2-n2nncc2C1	n	n	n	n	n	n
